Holding throughout (type): functional
One test concerns HT-29. Description: Growth inhibition of human HT-29 cells after 72 hrs by CellTiter-Glo reagent based assay. The following applies: HT-29, 72 h. The method in brief: (§1)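 Cancer cell lines (PC3 prostate, HT29 colorectal carcinoma, MDA-MB-231 breast) were screened by quantitative high-throughput screening in whole cells, and CC50 values were derived.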
Another test deals with MDA-MB-231. Put plainly: Growth inhibition of human MDA-MB-231 cells after 72 hrs by CellTiter-Glo reagent based assay. Conditions: MDA-MB-231, 72 h. The method in brief: as §1
For the next test, the system named is PC-3. Put plainly: Growth inhibition of human PC3 cells after 72 hrs by CellTiter-Glo reagent based assay. The following applies: PC-3, 72 h. In short, it runs like this: as §1

As to `CC1=C(CC(=O)NCCCN(C)C)c2cc(F)ccc2/C1=C\c1ccc([S+](C)[O-])cc1` (stereo not given), the CC50 in the test on HT-29 is 33.3 µM; with MDA-MB-231, over 50 µM; in the test on PC-3, over 50 µM.
As to `CCN(CC)CCNC(=O)CC1=C(C)/C(=C/c2ccc([S+](C)[O-])cc2)c2ccc(F)cc21` (stereo not given), the values for the CC50 in the test with HT-29, in the test on MDA-MB-231 and in the test on PC-3 were 19.8 µM, over 50 µM and over 50 µM, respectively.
With `CCNCCN(CC)C(=O)CC1=C(C)/C(=C/c2ccc(SC)cc2)c2ccc(F)cc21`, the 50% cytotoxic concentration (CC50) was determined as 2.54 µM in the test on HT-29, 6.65 µM with MDA-MB-231 and 6.56 µM with PC-3.
For `CCN(CCN(C)C)C(=O)CC1=C(C)/C(=C/c2ccc([S+](C)[O-])cc2)c2ccc(F)cc21` (stereo not given) the same measures were 18.2 µM, over 50 µM and over 50 µM.
Taken in the same sequence, the figures for `CNCCN(C)C(=O)CC1=C(C)/C(=C/c2ccc([S+](C)[O-])cc2)c2ccc(F)cc21` (stereo not given) were 34.5 µM, over 50 µM and over 50 µM.
On to `CSc1ccc(/C=C2/C(C)=C(CC(=O)N(C)CCCN(C)C)c3cc(F)ccc32)cc1`, for which the figures for the 50% cytotoxic concentration (CC50) with HT-29, in the test with MDA-MB-231 and in the test on PC-3 were 2.18 µM, 5.41 µM and 6.98 µM, respectively.
For `CNCCCN(C)C(=O)CC1=C(C)/C(=C/c2ccc(SC)cc2)c2ccc(F)cc21` the same measures were 2.9 µM, 7.66 µM and 7.65 µM.
As to `CSc1ccc(/C=C2/C(C)=C(CC(=O)NCCCN(C)C)c3cc(F)ccc32)cc1`, the CC50 with HT-29 was 2.46 µM; in the test on MDA-MB-231 it was 5.18 µM; in the test with PC-3, 6.99 µM.
For `CCN(CC)CCN(C)C(=O)CC1=C(C)/C(=C/c2ccc([S+](C)[O-])cc2)c2ccc(F)cc21` (stereo not given) the same measures were 24 µM, over 50 µM and over 50 µM.
Take `CCN(CC)CCN(C)C(=O)CC1=C(C)/C(=C/c2ccc(SC)cc2)c2ccc(F)cc21`: the 50% cytotoxic concentration (CC50) in the test on HT-29 was 1.49 µM; in the test on MDA-MB-231, 3.77 µM; in the test on PC-3, 5.65 µM.
Taken in the same sequence, the figures for `CCN(CC)CCN(CC)C(=O)CC1=C(C)/C(=C/c2ccc([S+](C)[O-])cc2)c2ccc(F)cc21` (stereo not given) were 18.4 µM, over 50 µM and over 50 µM.
For `CCNCCCN(CC)C(=O)CC1=C(C)/C(=C/c2ccc(SC)cc2)c2ccc(F)cc21` the same measures were 1.38 µM, 3.03 µM and 3.92 µM.
For `CSc1ccc(/C=C2/C(C)=C(CC(=O)N(CCCNC(C)C)C(C)C)c3cc(F)ccc32)cc1` the same measures were 2.3 µM, 3.92 µM and 4.9 µM.
Turning to `CCN(CC)CCCNC(=O)CC1=C(C)/C(=C/c2ccc([S+](C)[O-])cc2)c2ccc(F)cc21` (stereo not given), the CC50 is 27.1 µM in the test with HT-29, over 50 µM in the test with MDA-MB-231 and over 50 µM with PC-3.
In the case of `CCN(CC)CCN(CC)C(=O)CC1=C(C)/C(=C/c2ccc(SC)cc2)c2ccc(F)cc21`, the CC50 in the test with HT-29 stood at 1.83 µM; in the test on MDA-MB-231 it was 5.22 µM; with PC-3, 6.21 µM.
Taken in the same sequence, the figures for `CCN(CC)CCNC(=O)CC1=C(C)/C(=C/c2ccc(SC)cc2)c2ccc(F)cc21` were 1.54 µM, 4.2 µM and 5.45 µM.
For `CCN(CCN(C)C)C(=O)CC1=C(C)/C(=C/c2ccc(SC)cc2)c2ccc(F)cc21` the same measures were 1.36 µM, 3.96 µM and 5.07 µM.
In the case of `CC1=C(CC(=O)N(C)CCCN(C)C)c2cc(F)ccc2/C1=C\c1ccc([S+](C)[O-])cc1` (stereo not given), the cytotoxic concentration (CC50) with HT-29 is 38.9 µM; in the test with MDA-MB-231 it was over 50 µM; in the test on PC-3 it was over 50 µM.
`CNCCN(C)C(=O)CC1=C(C)/C(=C/c2ccc(SC)cc2)c2ccc(F)cc21`: the results for the half-maximal cytotoxic concentration (CC50) in the test with HT-29, with MDA-MB-231 and in the test with PC-3 were 2.8 µM, 5.84 µM and 6.75 µM, respectively.
In the case of `CC1=C(CC(=O)NCc2ccccc2)c2cc(F)ccc2/C1=C\c1ccncc1` [CP-461 FREE BASE], the 50% cytotoxic concentration (CC50) in the test on HT-29 was 2.14 µM; in the test on MDA-MB-231 it was 3.68 µM; with PC-3, 5.71 µM.

For the origin of these results see ChEMBL document CHEMBL4043244, “Diverse amide analogs of sulindac for cancer treatment and prevention” (Bioorg Med Chem Lett, 2017).
